Test results taken from paper PMC2413043 (The Journal of Experimental Medicine, 2008).

Experiments:
NOS2 [1] = assay: NOS2 protein levels by immunoblot in RAW cells; assay type: cell-based, mouse; conditions: RAW cells
Summary of the method: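 RAW 264.7 cells were handled in two ways. For agonist response, cells were exposed to the TLR agonists PGN, poly(I:C), LPS or E. coli for 16 h, with or without TSA. For TSA dose-response, cells were pretreated with increasing TSA for 1 h, then given LPS 100 ng/ml for 6 h, with ERα as the blot control. In both, lysates were immunoblotted for NOS2.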

ERK1/2 = assay: Phosphorylation of ERK1/2 by immunoblot in RAW cells; assay type: cell-based, mouse; conditions: RAW cells pretreated 30 ng/ml TSA 1 h, 100 ng/ml LPS 30 min
Summary of the method: (§1)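 RAW 264.7 cells (DME, 10% FBS) pretreated with TSA 30 ng/ml for 1 h, then LPS 100 ng/ml for 30 min. Whole-cell lysates were immunoblotted with antibodies to phosphorylated and total forms of the MAPK in question.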

JNK1/2 = assay: Phosphorylation of JNK1/2 by immunoblot in RAW cells; assay type: cell-based, mouse; conditions: RAW cells pretreated 30 ng/ml TSA 1 h, 100 ng/ml LPS 30 min
Summary of the method: as §1

MKP-1 and p300 = assay: MKP-1 interaction with p300 by co-immunoprecipitation in RAW cells; assay type: cell-based, mouse; conditions: RAW cells treated with TSA; IP p300, blot MKP-1
MKP-1-ERα and ERK1 = assay: MKP-1-ERα/ERK1 interaction by co-immunoprecipitation in HeLa cells; assay type: cell-based; conditions: His6-ERK1, LPS and TSA 1 h
Summary of the method: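 HeLa cells in DME with 10% FBS were co-transfected by Lipofectamine 2000 with MKP-1(WT)-ERα or MKP-1(K57R)-ERα plus His6-ERK1. Fusion expression was induced with 200 nM 4-hydroxytamoxifen, then cells were treated with LPS and TSA for 1 h. Lysates were immunoprecipitated and immunoblotted with anti-ERα (MKP-1 tag) and anti-His6 (ERK1 tag).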

phospho-p38 = assay type: cell-based; conditions: MKP-1 immunoprecipitated from RAW cells treated with LPS and TSA 4 h
Summary of the method: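 RAW 264.7 cells grown in DME with 10% FBS were treated with LPS plus TSA, or with control, for 4 h. Endogenous MKP-1 was immunoprecipitated from the lysates and incubated with recombinant phospho-p38 or phospho-ERK1. Remaining phosphorylation was detected by immunoblotting with phospho-p38 or phospho-ERK antibodies. The amount of phospho-substrate added was shown as an input lane.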

p38 = assay: Phospho-p38 in RAW cells with MKP-1 siRNA or control siRNA; assay type: cell-based, mouse
Summary of the method: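 RAW cells stably transfected with vectors encoding hairpin siRNA against MKP-1 nucleotides 67–85 or 743–761, or a control sequence, with separate clones isolated. Knockdown was confirmed by MKP-1 immunoblot. Clones were treated with LPS and TSA, and lysates were immunoblotted for NOS2 and MAPK family members, including phospho-p38.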

NOS2 [2] = assay: NOS2 expression in RAW cells with MKP-1 siRNA or control siRNA; assay type: cell-based, mouse; conditions: LPS and TSA
Summary of the method: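 RAW 264.7 cells were stably transfected with vectors encoding siRNA hairpins against MKP-1 nucleotides 67–85 or 743–761, or with a control hairpin. Knockdown in the isolated clones was confirmed by MKP-1 immunoblot. Clones were treated with LPS and TSA, and lysates were immunoblotted for NOS2 and MAPK family members.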

WT mice = assay: LPS-induced mortality in WT mice; assay type: in vivo, mouse; conditions: Fig. S4 B
IL-1β = IL-1β in media of primary macrophages by ELISA; assay type: cell-based, mouse; conditions: TSA and LPS, 4 h, n = 2 ± SD
Summary of the method: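 Primary peritoneal macrophages collected by PBS lavage from resting WT or MKP-1−/− mice, not thioglycolate-elicited; the mice were on a C57BL/6J background. Cells stimulated with TSA, LPS or both. After 4 h, TNF-α and IL-1β in the media were measured by ELISA; n = 2, mean ± SD.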

TNF-α and IL-1β = assay: Liver TNF-α and IL-1β mRNA by RT-PCR; assay type: in vivo, mouse; conditions: liver 4 h after LPS, two representative mice
Summary of the method: (§2)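 Mice were dosed with TSA each day from day −2 and challenged with LPS on day 0. Liver RNA was harvested 4 h after LPS. RT-PCR was run for TNF-α and IL-1β, or for COX-2 and CXCL2, with two mice per group.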

COX-2 and CXCL2 = assay: Liver COX-2 and CXCL2 expression by RT-PCR; assay type: in vivo, mouse; conditions: 4 h after LPS, n = 2
Summary of the method: as §2

CC(/C=C/C(=O)NO)=C\[C@@H](C)C(=O)c1ccc(N(C)C)cc1 [TSA, trichostatin A]
NOS2 expression activated by TLR agonists (LPS, E. coli, PGN, dsRNA) (NOS2 [1]; TLR agonist 16 h, effect of TSA): inhibits expression of NOS2 activated by each of these four TLR activators
NOS2 steady-state protein levels (NOS2 [1]; TSA pretreatment 1 h, LPS 6 h): decreases NOS2 steady-state protein levels
LPS-induced phosphorylation of ERK1/2 (ERK1/2): decreases
LPS-induced phosphorylation of JNK1/2 (JNK1/2): not JNK1/2
MKP-1 association with p300 (MKP-1 and p300): MKP-1 associates with p300 in TSA-treated macrophages
interaction of ERK1 and MKP-1 (WT vs mutant K57R) (MKP-1-ERα and ERK1): increases the interaction of ERK1 and WT, but not mutant, MKP-1 in cells
removal of phosphate from recombinant phospho-p38 by MKP-1 (phospho-p38): enhances the ability of MKP-1 to remove phosphate groups from recombinant phospho-p38
LPS-induced phospho-p38, control siRNA cells (p38; RAW cells expressing control hairpin RNA, LPS and TSA): limits this increase
effect of TSA on phospho-p38, MKP-1 siRNA cells (p38; RAW cells with siRNA of MKP-1, LPS and TSA): siRNA of MKP-1 blocks the effect of TSA
LPS-induced NOS2 expression, control vs MKP-1 siRNA cells (NOS2 [2]): decreases LPS-induced NOS2 expression in control cells, but not in cells with decreased MKP-1
mortality after LPS, dose response to TSA (WT mice): decreases mortality after LPS in a dose-responsive manner
decrease of IL-1β, MKP-1 KO macrophages (IL-1β): 34%
decrease of IL-1β, WT macrophages (IL-1β): 85%
LPS-induced IL-1β mRNA in liver (TNF-α and IL-1β): decreases
LPS-induced TNF-α mRNA in liver (TNF-α and IL-1β): decreases
COX-2 expression in liver (COX-2 and CXCL2): slightly increases
CXCL2 expression in liver (COX-2 and CXCL2): slightly increases
